In ChEMBL document CHEMBL3046139, “Preparation and phytotoxicity of novel kaurane diterpene amides with potential use as herbicides” (J Agric Food Chem, 2008):
Activity calls are given as the source filed them.

What was measured:
Assay type in all cases: functional, organism-based
Lactuca sativa [1] = test: Phytotoxicity in Lactuca sativa cv. Grand Rapids (lettuce) assessed as inhibition of radicle length at 1 mM measured 5 days post compound treatment
Procedure, shortened: (§1)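 Test solutions in deionized water, buffered with 10 mM MES and adjusted to pH 6.0-6.5 with NaOH. Concentrations below 10^-3 M made by dilution series. Osmotic pressure 30-38 mOsmolar. Petri dishes sealed with Parafilm and kept in the dark at 25 °C for 5 days, in triplicate. Seed counted as germinated when radicle was at least 0.2 mm. Radicle and shoot lengths measured by pachymeter with dishes held at 4 °C. Results given as percent difference from untreated control means. Student's t-test, P ≤ 0.05.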

Lactuca sativa [2] = test: Phytotoxicity in Lactuca sativa cv. Grand Rapids (lettuce) assessed as inhibition of seed germination at 0.1 uM measured 5 days post compound treatment; procedure, shortened: as §1
Lactuca sativa [3] = test: Phytotoxicity in Lactuca sativa cv. Grand Rapids (lettuce) assessed as inhibition of seed germination at 10 uM measured 5 days post compound treatment; procedure, shortened: as §1
Lactuca sativa [4] = test: Phytotoxicity in Lactuca sativa cv. Grand Rapids (lettuce) assessed as inhibition of seed germination at 1 mM measured 5 days post compound treatment; procedure, shortened: as §1
Lactuca sativa [5] = test: Phytotoxicity in Lactuca sativa cv. Grand Rapids (lettuce) assessed as inhibition of shoot length at 1 mM measured 5 days post compound treatment; procedure, shortened: as §1
Lactuca sativa [6] = test: Stimulation of seed germination in Lactuca sativa cv. Grand Rapids (lettuce) at 1 mM measured 5 days post compound treatment; procedure, shortened: as §1
Lactuca sativa [7] = test: Stimulation of shoot growth in Lactuca sativa cv. Grand Rapids (lettuce) at 0.1 uM measured 5 days post compound treatment; procedure, shortened: as §1
Lactuca sativa [8] = test: Stimulation of radicle growth in Lactuca sativa cv. Grand Rapids (lettuce) at 10 uM measured 5 days post compound treatment; procedure, shortened: as §1
Lactuca sativa [9] = test: Stimulation of radicle growth in Lactuca sativa cv. Grand Rapids (lettuce) at 0.1 uM measured 5 days post compound treatment; procedure, shortened: as §1
Lactuca sativa [10] = test: Stimulation of shoot growth in Lactuca sativa cv. Grand Rapids (lettuce) at 10 uM measured 5 days post compound treatment; procedure, shortened: as §1
Lactuca sativa [11] = test: Stimulation of seed germination in Lactuca sativa cv. Grand Rapids (lettuce) at 0.1 uM measured 5 days post compound treatment; procedure, shortened: as §1

C=C1C[C@@]23CC[C@@H]4[C@](C)(C(=O)N5CCOCC5)CCC[C@@]4(C)C2=CC[C@@H]1C3
active: inhibition (Lactuca sativa [1]) | inhibition (Lactuca sativa [2]) | inhibition (Lactuca sativa [3]) | inhibition (Lactuca sativa [4]) | inhibition (Lactuca sativa [5])

C=C1C[C@@]23CC[C@H]4[C@@](C)(CCC[C@@]4(C)C(=O)NCCN)[C@@H]2CC[C@@H]1C3
active: inhibition (Lactuca sativa [1]) | inhibition (Lactuca sativa [2]) | inhibition (Lactuca sativa [3]) | inhibition (Lactuca sativa [4]) | inhibition (Lactuca sativa [5])

C=C1C[C@]23C[C@@]1(O)CC[C@H]2[C@@]12C=C[C@H](O)[C@@](C)(C(=O)O1)[C@H]2[C@@H]3C(=O)O
active: Activity (Lactuca sativa [6])

C=C1C[C@@]23CC[C@H]4[C@@](C)(CCC[C@@]4(C)C(=O)NC4CCCCC4)[C@@H]2CC[C@@H]1C3
active: inhibition (Lactuca sativa [1]) | inhibition (Lactuca sativa [2]) | inhibition (Lactuca sativa [3]) | inhibition (Lactuca sativa [4]) | inhibition (Lactuca sativa [5])

C=C1C[C@@]23CC[C@@H]4[C@](C)(C(=O)NCCN)CCC[C@@]4(C)C2=CC[C@@H]1C3
active: inhibition (Lactuca sativa [1]) | inhibition (Lactuca sativa [2]) | inhibition (Lactuca sativa [3]) | inhibition (Lactuca sativa [4]) | inhibition (Lactuca sativa [5])

C=C1C[C@@]23CC[C@@H]4[C@](C)(C(=O)NCCCCCC)CCC[C@@]4(C)C2=CC[C@@H]1C3
active: inhibition (Lactuca sativa [1]) | inhibition (Lactuca sativa [2]) | inhibition (Lactuca sativa [3]) | inhibition (Lactuca sativa [4]) | inhibition (Lactuca sativa [5])

C=C1C[C@@]23CC[C@@H]4[C@](C)(C(=O)NCCCN)CCC[C@@]4(C)C2=CC[C@@H]1C3
active: inhibition (Lactuca sativa [1]) | inhibition (Lactuca sativa [2]) | inhibition (Lactuca sativa [3]) | inhibition (Lactuca sativa [4]) | inhibition (Lactuca sativa [5])

C=C1C[C@@]23CC[C@H]4[C@@](C)(CCC[C@@]4(C)C(=O)N4CCNCC4)[C@@H]2CC[C@@H]1C3
active: Activity (Lactuca sativa [7]) | inhibition (Lactuca sativa [1]) | inhibition (Lactuca sativa [2]) | Activity (Lactuca sativa [8]) | Activity (Lactuca sativa [9]) | inhibition (Lactuca sativa [3]) | Activity (Lactuca sativa [10]) | inhibition (Lactuca sativa [4]) | inhibition (Lactuca sativa [5])

C=C1C[C@@]23CC[C@@H]4[C@](C)(C(=O)Nc5ccccc5)CCC[C@@]4(C)C2=CC[C@@H]1C3
active: inhibition (Lactuca sativa [1]) | inhibition (Lactuca sativa [2]) | inhibition (Lactuca sativa [3]) | inhibition (Lactuca sativa [4]) | inhibition (Lactuca sativa [5])

C=C1C[C@@]23CC[C@H]4[C@@](C)(CCC[C@@]4(C)C(=O)N4CCOCC4)[C@@H]2CC[C@@H]1C3
active: inhibition (Lactuca sativa [1]) | inhibition (Lactuca sativa [2]) | inhibition (Lactuca sativa [3]) | inhibition (Lactuca sativa [4]) | inhibition (Lactuca sativa [5])

C=C1C[C@@]23CC[C@H]4[C@@](C)(CCC[C@@]4(C)C(=O)NCCCCN)[C@@H]2CC[C@@H]1C3
active: inhibition (Lactuca sativa [1]) | inhibition (Lactuca sativa [4]) | Activity (Lactuca sativa [11]) | inhibition (Lactuca sativa [5])

C=C1C[C@@]23CC[C@H]4[C@@](C)(CCC[C@@]4(C)C(=O)NCCCCCC)[C@@H]2CC[C@@H]1C3
active: inhibition (Lactuca sativa [1]) | inhibition (Lactuca sativa [2]) | inhibition (Lactuca sativa [3]) | inhibition (Lactuca sativa [4]) | inhibition (Lactuca sativa [5])

C=C1C[C@@]23CC[C@@H]4[C@](C)(C(=O)N5CCNCC5)CCC[C@@]4(C)C2=CC[C@@H]1C3
active: Activity (Lactuca sativa [7]) | inhibition (Lactuca sativa [1]) | inhibition (Lactuca sativa [2]) | Activity (Lactuca sativa [8]) | Activity (Lactuca sativa [9]) | inhibition (Lactuca sativa [3]) | Activity (Lactuca sativa [10]) | inhibition (Lactuca sativa [4]) | inhibition (Lactuca sativa [5])

C=C1C[C@@]23CC[C@H]4[C@@](C)(CCC[C@@]4(C)C(=O)Nc4ccccc4)[C@@H]2CC[C@@H]1C3
active: inhibition (Lactuca sativa [1]) | inhibition (Lactuca sativa [2]) | inhibition (Lactuca sativa [3]) | inhibition (Lactuca sativa [4]) | inhibition (Lactuca sativa [5])

C=C1C[C@@]23CC[C@@H]4[C@](C)(C(=O)NC5CCCCC5)CCC[C@@]4(C)C2=CC[C@@H]1C3
active: inhibition (Lactuca sativa [1]) | inhibition (Lactuca sativa [2]) | inhibition (Lactuca sativa [3]) | inhibition (Lactuca sativa [4]) | inhibition (Lactuca sativa [5])

C=C1C[C@@]23CC[C@@H]4[C@](C)(C(=O)NCCCCN)CCC[C@@]4(C)C2=CC[C@@H]1C3
active: inhibition (Lactuca sativa [1]) | inhibition (Lactuca sativa [4]) | Activity (Lactuca sativa [11]) | inhibition (Lactuca sativa [5])

C=C1C[C@@]23CC[C@H]4[C@@](C)(CCC[C@@]4(C)C(=O)NCCCN)[C@@H]2CC[C@@H]1C3
active: inhibition (Lactuca sativa [1]) | inhibition (Lactuca sativa [2]) | inhibition (Lactuca sativa [3]) | inhibition (Lactuca sativa [4]) | inhibition (Lactuca sativa [5])
